# Measured values reported in ChEMBL document CHEMBL4251677, “Pentaminomycins A and B, Hydroxyarginine-Containing Cyclic Pentapeptides from Streptomyces sp. RK88-1441” (J Nat Prod, 2018).
# Calls of active or inactive are those of the source. No cut-off for these calls is given here. Starred links: 1 amine or outer side, 2 acyl side, 3 side chain; linkers in the order of their positions; H or OH if unused. Non-standard residues stand in square brackets, D forms with d. Residues, ends and D or L forms follow the SMILES beside them. X1 = N=C(N)N(O)CCC[C@H](N[*:1])C(=O)[*:2]
# Key:
# HeLa = assay: Cytotoxicity against human HeLa cells at 30 uM after 24 hrs by EZ-cytox dye based assay; assay type: cell-based
# In short: (§1)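 Cells were seeded at 5.0 × 10^4 per well and grown 24 h, then exposed to compound for 24 h and washed with PBS. They were incubated 2 h in DMEM with EZ-Cytox reagent, and viability was read as water-soluble formazan optical density at 450 nm.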
# 4T1 = assay: Cytotoxicity against mouse 4T1 cells at 30 uM after 24 hrs by EZ-cytox dye based assay; assay type: cell-based; conditions: 4t1, 24 h; in short: as §1
# B16-F0 = assay: Cytotoxicity against mouse B16F0 cells at 30 uM after 24 hrs by EZ-cytox dye based assay; assay type: cell-based; conditions: b16-f0, 24 h; in short: as §1
# B16-F10 [1] = assay: Cytotoxicity against mouse B16F10 cells at 30 uM after 24 hrs by EZ-cytox dye based assay; assay type: cell-based; conditions: b16-f10, 24 h; in short: as §1
# B16-F10 [2] = assay: Antimelanogenic activity in mouse B16F10 cells assessed as inhibition of alpha-MSH-stimulated melanin synthesis up to 10 uM measured after 24 hrs; assay type: functional, cell-based
# In short: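 B16F10 cells (3.5 × 10^4 per well) were grown 24 h in phenol red-free complete DMEM at 37 °C, 5% CO2. They were then given α-MSH (200 nM) with compound at 0–10 μM for 24 h. Cells were PBS-washed, trypsin-EDTA detached and centrifuged. Melanin was read as absorbance at 405 nm; mean ± SD, n = 3.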
# B16-F10 [3] = assay: Antimelanogenic activity in mouse B16F10 cells assessed as inhibition of alpha-MSH-stimulated melanin synthesis by measuring reduction in TRP1 expression up to 10 uM measured after 24 hrs by Western blot analysis; assay type: functional, cell-based
# In short: (§2)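 B16F10 cells at 1.0 × 10^5 cells/mL were preincubated 24 h, then exposed to α-MSH (100 nM) plus 5, 7.5 or 10 μM compound for 24 h. Cells were lysed in M-per buffer. Whole-cell protein was run on SDS-PAGE and blotted to nitrocellulose, probed with anti-TRP-1 or anti-TRP-2 antibodies, and detected by chemiluminescence on film.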
# B16-F10 [4] = assay: Antimelanogenic activity in mouse B16F10 cells assessed as inhibition of alpha-MSH-stimulated melanin synthesis by measuring reduction in TRP2 expression up to 10 uM measured after 24 hrs by Western blot analysis; assay type: functional, cell-based; in short: as §2
Compound,Activity (HeLa),Activity (4T1),Activity (B16-F0),Activity (B16-F10 [1]),inhibition (B16-F10 [2]),inhibition (B16-F10 [3]),inhibition (B16-F10 [4])
CC(C)C[C@@H]1NC(=O)[C@@H](CC(C)C)NC(=O)[C@H](CCCN(O)C(=N)N)NC(=O)[C@H](Cc2c[nH]c3ccccc23)NC(=O)[C@@H](C(C)C)NC1=O (cyclo(L[dV]W[X1][dL])),Non-Toxic,Non-Toxic,Non-Toxic,Non-Toxic,,,
CC(C)C[C@H]1NC(=O)[C@H](CCCN(O)C(=N)N)NC(=O)[C@H](Cc2c[nH]c3ccccc23)NC(=O)[C@@H](C(C)C)NC(=O)[C@H](C(C)C)NC1=O,Non-Toxic,Non-Toxic,Non-Toxic,Non-Toxic,Active,Active,Active
